Source: PubChem
A selection: hits, their analogues and other compounds. The true share with any hit is near 10%.
L major viab: Leishmania major promastigote growth inhibition, primary screen; 200,000 compounds, 9% hits; inhibition, % at 10 µM; Leishmania major promastigotes, resazurin fluorescence viability; in the data active = inhibition above about 50%;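 also: promastigotes grown with compound for 44 hours at 28 °C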
Diaphorase act: compounds boosting diaphorase resazurin reduction – biochemical, uHTS, resorufin fluorescence, counter-screen for diaphorase-coupled primary assays, primary screen; 190,000 compounds, 0.005% hits; activation factor at 20 µM; AID 1229, 2008; Diaphorase/resazurin coupled assay, 16 min; stronger effect = higher value; 1 = vehicle wells, 0 = NADH-free wells;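 active = diaphorase activity raised at least twofold by the compound at 20 µM; inactive = activation factor below 2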
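System – purified diaphorase enzyme from Clostridium kluyveri · Input – enzyme 0.07 U/mL final · Also added – final NADH 0.114 mM, resazurin 0.1 mM · Measured by – fluorescence of resorufin, 544 nm excitation, 590 nm emission · Timing – 16 min enzyme reaction, ambient temperature · Measure – resorufin increase flagging diaphorase activators or reducers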
WT yeast gro inh: growth inhibition of WT strain, primary screen, mitochondrial fusion inhibitor project, WT and mutant strains, chemical genetic; mitochondrial fusion phenotypic screen; inhibition, % at 10 µM; 190,000 compounds, 2.1% hits; in the data active = inhibition above about 58%; tested in S. cerevisiae
PMI act: activators of human PMI, primary screen, biochemical, fluorescence intensity, near-Km mannose 6-phosphate; 190,000 compounds, 0.005% hits; Mannose-6-phosphate isomerase (Homo sapiens), P34949; purified human PMI, coupled resazurin fluorescence, 20 min; stronger effect = higher value; 1 = vehicle control, 0 substrate-free wells; activation factor at 20 µM;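 active = activation factor of 2 or more at 20 µM, relative to plate controls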
Target sequence (P34949 whole entry, looked up): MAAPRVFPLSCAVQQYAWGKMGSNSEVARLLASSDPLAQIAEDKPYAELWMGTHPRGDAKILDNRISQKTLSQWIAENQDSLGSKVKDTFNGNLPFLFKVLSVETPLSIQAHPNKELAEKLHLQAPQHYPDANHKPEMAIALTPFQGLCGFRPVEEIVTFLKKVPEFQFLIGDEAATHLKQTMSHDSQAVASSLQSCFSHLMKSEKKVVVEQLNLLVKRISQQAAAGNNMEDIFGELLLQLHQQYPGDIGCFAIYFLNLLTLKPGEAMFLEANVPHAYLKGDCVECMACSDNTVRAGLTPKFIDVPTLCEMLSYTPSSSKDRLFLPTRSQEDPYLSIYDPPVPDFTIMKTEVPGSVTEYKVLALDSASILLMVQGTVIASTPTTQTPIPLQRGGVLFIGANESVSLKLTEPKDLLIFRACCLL
PMI act satM6P: human PMI activators, high substrate, primary screen, biochemical, fluorescence intensity, near-saturating mannose 6-phosphate; Mannose-6-phosphate isomerase (Homo sapiens), P34949; coupled PMI enzyme assay, resazurin fluorescence, 20 min; stronger effect = higher value; 1 = untreated enzyme, 0 = substrate-free blank; activation factor at 20 µM; 190,000 compounds, 0.34% hits;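 active = activation factor of 2 or more at 20 µM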
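Material: human phosphomannose isomerase with PGI, G6PDH, diaphorase coupling enzymes. Quantity: 15 ng/mL PMI. Medium: HEPES pH 7.4 buffer with MgCl2 and Tween-20. Reagent: Near-saturating mannose-6-phosphate, 1.0 mM. Compound: 20 µM single dose. Times: enzyme reaction with compound 20 min at room temperature. Detection: resorufin fluorescence at Ex 544/Em 590 nm.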
Numbers stand for hits; 0 = inactive; - = no result shown.

SMILES | L major viab | Diaphorase act | WT yeast gro inh | PMI act | PMI act satM6P
Cc1cc(C)nc(NC2=NCC(=O)N2c2ccc3c(c2)OCCO3)n1 | 0 | 0 | 95 | 0 | 0
Cc1cc2cc(CCNC(=O)c3cccc([N+](=O)[O-])c3)c(=O)[nH]c2cc1C | 0 | 0 | 0 | 0 | 0
Cc1ccc2[nH]cc(C(=O)CCl)c2c1 | 81 | 0 | 0 | 0 | 0
O=C(NCc1ccc(Cl)cc1)C(=O)c1c[nH]c2ccccc12 | 0 | 0 | 0 | 0 | 0
CN(C)S(=O)(=O)c1cccc(NC(=O)CNCC2CCCCC2)c1 | 84 | 0 | 0 | 0 | 0
CC1Cc2ccccc2N1c1ncnc2c1nnn2Cc1ccccc1 (stereo not drawn) | 0 | 0 | 65 | 0 | 0
CCN1C(=O)C(O)(CC(=O)/C=C/C=C/c2ccccc2)c2ccccc21 (stereo not drawn) | 74.9 | 0 | 0 | 0 | 0
CN1/C(=C\C=Nc2ccc3ccccc3c2)C(C)(C)c2ccccc21 | 88 | 0 | 77 | 0 | 0
OCCN1CCN(c2nc(NCc3ccco3)c3ccccc3n2)CC1 | 0 | 0 | 0 | 0 | 0
COc1ccc(C2NCCc3c2[nH]c2ccccc32)cc1COc1ccc(F)cc1 (stereo not drawn) | 100 | 0 | 0 | 0 | 0
COc1ccccc1Oc1ccc(S(=O)(=O)N2CCCC2)cc1 | 99 | 0 | 0 | 0 | 0
Cc1cccc(C)c1-n1cccc1/C=C1/C(=N)N2C(=NC1=O)SN=C2S(C)(=O)=O | 0 | 0 | 0 | 0 | 0
CC1CCC(C(C)C)C(OC(=O)CSc2nc(N)cc(=O)[nH]2)C1 (stereo not drawn) | 0 | 0 | 0 | 0 | 0
CCOC(=O)c1cc(CC)sc1NC(=O)c1ccc([N+](=O)[O-])c(N2CCOCC2)c1 | 0 | 0 | 0 | 0 | 0
CSCCC(=O)Nc1nc(-c2ccccn2)cs1 | 88 | 0 | 0 | 0 | 2.2
COc1ccc(C(=O)/C=C/C(=O)N(Cc2ccc3c(c2)OCO3)C(C(=O)NC2CCCCC2)c2ccncc2)c(O)c1 (stereo not drawn) | 55 | 0 | 0 | 0 | 0
NCCCCCc1nnc(SCc2ccc(Cl)cc2Cl)o1 | 100.3 | 0 | 0 | 0 | 0
CCN(CC)CCN(Cc1cc2cc(C)c(C)cc2[nH]c1=O)C(=S)NCc1ccco1 | 60 | 0 | 0 | 0 | 0
O=C(COc1ccc([N+](=O)[O-])cc1)NNC(=S)NC(=O)c1ccc(Br)cc1 | 0 | 0 | 70 | 0 | 0
CCC(C)(C)c1ccc(OCCCC[n+]2ccccc2)c(C(C)(C)CC)c1 | 100.4 | 0 | 92.6 | 0 | 0
CCN(CC)c1ccc(NC(=O)c2ccccc2)cc1S(=O)(=O)Nc1ccccc1OC | 100 | 0 | 0 | 0 | 0
COc1ccccc1NS(=O)(=O)c1cccc(NC(=O)c2sc3ccccc3c2Cl)c1 | 95 | 0 | 0 | 0 | 0
CCSc1ncc(/C=N/Nc2ccc(Cl)cc2)n1C | 78.3 | 0 | 0 | 0 | 0
Cc1cc(C)c2c(c1)C1C=CCC1C(c1ccc(S(=O)(=O)N3CCOCC3)cc1)N2 (stereo not drawn) | 0 | 0 | 0 | 0 | 2.2
COc1cnc(-c2ccccn2)nc1Sc1c(Cl)cccc1Cl | 0 | 0 | 0 | 0 | 0
SMILES | L major viab | Diaphorase act | WT yeast gro inh | PMI act | PMI act satM6P
O=C(c1ccc([N+](=O)[O-])cc1)N1CCSC1c1ccccc1 (stereo not drawn) | 0 | 0 | 0 | 0 | 0
CCn1cc([N+](=O)[O-])c(C(=O)Nc2nc3ccc(OC)cc3s2)n1 | 0 | 0 | 0 | 0 | 0
OCCC1CN(Cc2nc3ccccc3[nH]2)CCN1C1CCCC1 (stereo not drawn) | 0 | 0 | 0 | 0 | 0
c1ccc(CSCc2nc3ccccc3[nH]2)cc1 | 60.4 | 0 | 0 | 0 | 0
CCCCCCC(=O)NNC(=O)CC(=O)Nc1ccccc1C(=O)O | 0 | 0 | 0 | 0 | 0
O=C(NNC(=O)c1cc(-c2cccnc2)nc2ccccc12)Nc1ccc(Cl)cc1 | 0 | 0 | 0 | 0 | 0
CCSc1ncc(/C=N/Nc2ccc([N+](=O)[O-])cc2)n1C | 0 | 0 | 0 | 0 | 0
O=c1c2cc(NC(=S)NC3CC3)ccc2nc2n1CCCCC2 | 0 | 0 | 0 | 0 | 0
COc1ccc(CNc2ccc(Br)cc2)cc1 | 99 | 0 | 0 | 0 | 0
